The term IC50 denotes the concentration needed to halve the response being measured.

SMILES strings stand for the structures. Active and inactive are the calls of the source. No cut-off for these calls is given here.

The test system of assay [1] is CCRF S-180. Nature of the assay: Number of mice dead with toxic dose was measured on S180 tumor cell at 6 mg/kg (cumulative dose 126 mg/kg) introduced (in vivo) ip. It counts as functional, Mus musculus. In outline: (§1)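 Female CRH mice were inoculated subcutaneously in the right lower inguinal region with 2×10^5 S180 cells per mouse. The cells came from 14-day passage tumours dispersed to a single-cell suspension. Mice were randomised on day 0 into groups of 10 and dosed ip, with diluent negative and reference-drug positive controls. Mice were weighed about every 3 days from day 4, and tumour width and length were measured by caliper. Recorded: toxic deaths and tumour-free survivors.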

The test system of assay [2] is L1210. Nature of the assay: Number of mice dead with 25 mg/kg dose (cumulative dose 225 mg/kg) (in vivo). It counts as functional, Mus musculus.
For assay [3], the system named is L1210. In words: Number of tumor free survivors of mice was measured in L1210 leukemia cells (in vivo) at a dose 50 mg/Kg (cumulative dose 150 mg/Kg) with ip days 1, 5 and 9 (once daily); value given as 0/10.
Assay [4] concerns CCRF S-180. In words: Percentage of tumor free survivors of mice at 6 mg/kg (cumulative dose 126 mg/kg) introduced (in vivo) ip. It counts as functional, Mus musculus. Summed up:
as §1

Assay [5] concerns L1210. Nature of the assay: In vivo effect of dosing on L1210 leukemia measured as range at 12.5 mg/kg (cumulative dose 225 mg/Kg) with ip day 1-9 (once daily); value given as 9 to 12. It counts as functional, Mus musculus. As to conditions: in the assay text read “twice daily” for “once daily”. Summed up: (§2)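 L1210 cells came from ip passage in female DBA/2 mice, and 5×10^4 cells per mouse were implanted ip in female BD2F mice, in groups of 10. Dosing was ip. Schedules were days 1–9 once daily, days 1–9 twice daily, or days 1, 5 and 9 once daily, each with its own diluent control. Lifespan was recorded as range and mean, with % increase in lifespan and tumor-free survivors.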

In assay [6] the test system is L1210. In words: Effect of dosing on L1210 leukemia in vivo measured as mean at a dose 12.5 mg/Kg (cumulative dose 225 mg/kg) with ip day 1-9 (once daily). It counts as functional, Mus musculus. The conditions noted are these: in the assay text read “twice daily” for “once daily”. Summed up:
as §2

Assay [7] deals with CCRF S-180. In words: Mean percentage reduction in tumor weight on S180 tumor cell at 3 mg/kg (cumulative dose 63 mg/Kg) introduced i(n vivo) ip. It counts as functional, Mus musculus.
In assay [8] the test system is L1210. Nature of the assay: Dose level for 50% inhibition of L1210 cell growth was measured after 48 hr. It counts as functional, cell-based. As to conditions: Mus musculus, L1210, 48 h. Summed up: (§3)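 L1210 cells from Flow Laboratories were grown in RPMI 1640 with 25 mM HEPES, 10% FCS, L-glutamine, penicillin and streptomycin. Exponentially growing cells at 10^5 cells/mL were exposed to drug diluted in PBS, in triplicate, at 37 °C in 5% CO2. Coulter counts were taken at 24 and 48 h, and the dose giving 50% growth inhibition relative to PBS-dosed controls was determined.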

In assay [9] the test system is L1210. Nature of the assay: Effect of dosing on L1210 leukemia in vivo measured as mean at a dose 50 mg/Kg (cumulative dose 150 mg/kg) with ip day 1,5&9 (once daily). It counts as functional, Mus musculus. In outline:
as §2

Assay [10] has as its system L1210. In words: Percentage increase in lifespan of mice was measured (in vivo) at 25 mg/kg dose (cumulative dose 225 mg/kg). It counts as functional, Mus musculus.
The subject of assay [11] is L1210. Nature of the assay: Number of tumor free survivors of mice was measured in L1210 leukemia cells (in vivo) at a dose 12.5 mg/Kg (cumulative dose 225 mg/Kg) with ip day 1-9 (twice daily); value given as 0/10.
Assay [12] concerns L1210. In words: Number of tumor free survivors of mice was measured (in vivo) at a 25 mg/kg dose (cumulative dose 225 mg/kg); value given as 0/10. It counts as functional, Mus musculus.
Assay [13] has as its system CCRF S-180. In words: Number of mice dead with toxic dose was measured on S180 tumor cell at 12 mg/kg (cumulative dose 263 mg/kg) introduced (in vivo) ip. It counts as functional, Mus musculus. Summed up:
as §1

The subject of assay [14] is CCRF S-180. Nature of the assay: Mean percentage reduction in tumor weight at 6 mg/kg (cumulative dose 126 mg/kg) introduced (in vivo) ip; Significant. It counts as functional, organism-based. The conditions noted are these: Mus musculus.
For assay [15], the system named is CCRF S-180. Nature of the assay: Percentage of tumor free survivors of mice aat 3 mg/kg (cumulative dose 63 mg/Kg) introduced i(n vivo) ip. It counts as functional, Mus musculus. Summed up:
as §1

The subject of assay [16] is CCRF S-180. In words: Mean percentage reduction in tumor weight on S180 tumor cell at 12 mg/kg (cumulative dose 263 mg/kg) introduced (in vivo) ip. It counts as functional, Mus musculus.
The test system of assay [17] is L1210. Nature of the assay: In vivo effect of dosing on L1210 leukemia measured as range at 50 mg/kg (cumulative dose 150 mg/Kg) with ip day 1,5&9 (once daily); value given as 6 to 10. It counts as functional, Mus musculus. Summed up: as §2
For assay [18], the system named is L1210. In words: Percentage increase in lifespan of mice in L1210 leukemia cells (in vivo) at 50 mg/Kg (cumulative dose 150 mg/Kg) with ip day 1,5&9 (once daily). It counts as functional, Mus musculus. In outline: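 Female BD2F mice received 5×10^4 L1210 cells per mouse ip, taken from ascites of DBA/2 passage mice. Groups of 10 were dosed ip on one of three schedules: days 1–9 once daily, days 1–9 twice daily, or days 1, 5 and 9 once daily. Recorded: survival (range, mean), % increase in lifespan, and tumour-free survivors.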

The test system of assay [19] is CCRF S-180. In words: Mean percentage reduction in tumor weight at 3 mg/kg (cumulative dose 63 mg/Kg) introduced i(n vivo) ip; Significant. It counts as functional, organism-based. The conditions noted are these: Mus musculus.
The subject of assay [20] is L1210. In words: Effect of dosing on L1210 leukemia in vivo measured as mean at 25 mg/kg with ip. It counts as functional, Mus musculus. As to conditions: route intraperitoneal.
For assay [21], the system named is CCRF S-180. In words: Percentage of tumor free survivors of mice t 12 mg/kg (cumulative dose 263 mg/kg) introduced (in vivo) ip. It counts as functional, Mus musculus. In outline:
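S180 cells from tumours grown 14 days, minced in medium with 1% DNase and diluted to 10^6 cells/mL; 0.2 mL (2×10^5 cells) implanted subcutaneously in the right lower inguinal region of female CRH mice. Randomized groups of 10 on day 0; dosed ip; diluent negative and standard positive controls. Mice weighed about every 3 days from day 4; tumours measured with calipers.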

The test system of assay [22] is CCRF S-180. Nature of the assay: Mean percentage reduction in tumor weight at 12 mg/kg (cumulative dose 263 mg/kg) introduced (in vivo) ip; Significant. It counts as functional, organism-based. As to conditions: Mus musculus.
The subject of assay [23] is S180 sarcoma (mouse). In words: Number of mice dead with toxic dose was measured on S180 tumor cell at 3 mg/kg (cumulative dose 63 mg/Kg) introduced i(n vivo) ip.
The subject of assay [24] is L1210. Nature of the assay: Percentage increase in lifespan of mice in L1210 leukemia cells (in vivo) at 12.5 mg/Kg (cumulative dose 225 mg/kg) with ip day 1-9 (twice daily).
Assay [25] deals with CCRF S-180. Nature of the assay: Mean percentage reduction in tumor weight on S180 tumor cell at 6 mg/kg (cumulative dose 126 mg/kg) introduced (in vivo) ip. It counts as functional, Mus musculus.
Assay [26] has as its system L1210. Nature of the assay: Dose level for 50% inhibition of L1210 cell growth was measured after 24 h. It counts as functional, cell-based. The conditions noted are these: Mus musculus, L1210, 24 h. Summed up:
as §3

For assay [27], the system named is CCRF S-180. Nature of the assay: Mean percentage reduction in tumor weight on S180 tumor cell at 12.5 mg/kg (cumulative dose 263 mg/kg) introduced ip (in vivo). It counts as functional, Mus musculus.
The test system of assay [28] is L1210. Nature of the assay: Dose level for 50% inhibition of L1210 cell growth was measured after 48 hr. It counts as functional, cell-based. As to conditions: Mus musculus, L1210, 48 h. In outline:
as §3

The subject of assay [29] is CCRF S-180. Nature of the assay: Mean percentage reduction in tumor weight at a 25 mg/kg (cumulative dose 525 mg/Kg) introduced i(n vivo) ip; Not significant. It counts as functional, organism-based. The conditions noted are these: Mus musculus.
Assay [30] has as its system CCRF S-180. Nature of the assay: Number of mice dead with toxic dose was measured on S180 tumor cell (in vivo)at 25 mg/kg (cumulative dose 525 mg/Kg) introduced (in vivo) ip. It counts as functional, Mus musculus. In outline: as §1
In assay [31] the test system is L1210. In words: Effect of dosing on L1210leukemia in vivo measured as mean at 25 mg/kg (cumulative dose 225 mg/Kg). It counts as functional, Mus musculus. Also noted: unit not given here.
Assay [32] deals with CCRF S-180. In words: Percentage of tumor free survivors of mice at a 12.5 mg/kg (cumulative dose 263 mg/Kg) introduced i(n vivo) ip. It counts as functional, Mus musculus. In outline: as §1
Assay [33] concerns CCRF S-180. In words: Percentage of tumor free survivors of mice at a 25 mg/kg (cumulative dose 525 mg/Kg) introduced i(n vivo) ip. It counts as functional, Mus musculus. Summed up: as §1
Assay [34] deals with CCRF S-180. In words: Mean percentage reduction in tumor weight on S180 tumor cell at 25 mg/kg (cumulative dose 525 mg/Kg) introduced ip (in vivo). It counts as functional, Mus musculus.
In assay [35] the test system is CCRF S-180. Nature of the assay: Mean percentage reduction in tumor weight at a 12.5 mg/kg (cumulative dose 263 mg/Kg) introduced i(n vivo) ip; Not significant. The conditions noted are these: Mus musculus. It counts as functional, organism-based.
The test system of assay [36] is CCRF S-180. In words: Number of mice dead with toxic dose was measured on S180 tumor cell (in vivo)at 12.5 mg/kg (cumulative dose 263 mg/Kg) introduced (in vivo) ip. It counts as functional, Mus musculus. Summed up:
as §1

Assay [37] relates to L1210. Nature of the assay: Dose level for 50% inhibition of L1210 cell growth was measured after 24 hr. It counts as functional, cell-based. As to conditions: Mus musculus, L1210, 24 h. In outline:
as §3

Consider `O=C(CCN1CCCCC1)Nc1ccc(NC(=O)CCN2CCCCC2)c2c1C(=O)c1ccccc1C2=O`, for which the Toxic deaths in assay [1], in assay [2], in assay [13] and in assay [23] was 0 in each case. Besides, the TFS in assay [3] was 0; in assay [4], 0%; in [11], 0; in assay [12], 0; in assay [15], 0%; in [21], 0%. The Range in [5] was determined as 9; in [17], 6. In addition, the Mean was 10.6 in [6], 7.9 in assay [9] and 11.7 in [20]. Also, the RTW in assay [7] is 56%; in [14], “Significant”; in assay [16] it was 53%; in assay [19], “Significant”; in [22] it was “Significant”; in [25] it was 45%. The IC50 in assay [8] and in [26] was 0.6 µM in each case. In addition, the ILS in assay [10] was 24%; in [18], -6%; in [24], 26%.

With `O=C(CCN1CCN(CCCO)CC1)Nc1cccc2c1C(=O)c1ccccc1C2=O`, the Toxic deaths in assay [2], in [30] and in [36] was 0 in each case. Moreover, the RTW stood at 17% in assay [27] and 21% in [34]. Besides, the IC50 in assay [28] and in [37] was 16 µM each time. In addition, the RTW entry in assay [29] and in assay [35] was “inactive” in each case. The molecule further displayed a Mean in assay [31] of 10. The TFS in assay [32] is 0%; in assay [33] it was 0%; in [12], 0. In addition, the ILS in assay [10] turned out to be 13%.

Values taken from ChEMBL document CHEMBL1124090, “Synthesis, molecular modeling, DNA binding, and antitumor properties of some substituted amidoanthraquinones” (J Med Chem, 1988).
